ChEMBL document CHEMBL4020757, “Lathyrol and epoxylathyrol derivatives: Modulation of Cdr1p and Mdr1p drug-efflux transporters of Candida albicans in Saccharomyces cerevisiae model” (Bioorg Med Chem, 2017)
In brackets after ≈: the same amount, converted by molar mass.

Tests used:
Saccharomyces cerevisiae [1] = experiment: Resistance index, ratio of MIC80 for Saccharomyces cerevisiae AD over-expressing Candida albicans MDR1 to MIC80 for Saccharomyces cerevisiae AD1-8u(-); type: functional
Outline: (§1)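 Yeast (10⁴ cells) grown in YEPD at 30 °C for 48 h with inhibitors at 0.25-400 μM (DMSO stocks); growth read by optical density, inhibitor-free growth set as 100%. MIC80 = concentration giving 80% growth inhibition. RI = MIC80 in AD-CDR1 or AD-MDR1 divided by MIC80 in control AD1-8u⁻. Means ± SD, duplicate samples, at least three independent experiments.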

Candida albicans [2] = experiment: Inhibition of Candida albicans CDR1 expressed in Saccharomyces cerevisiae AD assessed as potentiation of fluconazole-induced antifungal activity against Saccharomyces cerevisiae AD by checkerboard method
Outline: (§2)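 Checkerboard per CLSI in AD1-8u⁻ control, AD-CDR1 or AD-MDR1 cells (10⁴ cells) grown 48 h at 30 °C. Fluconazole 4-209 μM crossed with compound 0.25-400 μM. Growth read by optical density. FIC of each agent is its MIC in combination divided by its MIC alone. FICI is the sum of the fluconazole and compound FICs, with values below 0.5 taken as synergy.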

[3] = Lipophilicity, log P of the compound; type: physicochemical; conditions: octanol/water
Candida albicans [4] = experiment: Inhibition of Candida albicans CDR1 expressed in Saccharomyces cerevisiae AD assessed as potentiation of fluconazole-induced antifungal activity against Saccharomyces cerevisiae AD by measuring fold reduction in fluconazole MIC80 by checkerboard method
Outline: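 AD-CDR1 cells (10⁴) grown 48 h at 30 °C in a CLSI checkerboard, fluconazole 4-209 μM crossed with compound 0.25-400 μM, growth read by optical density. Fold reduction is derived from the fluconazole MIC alone versus the fluconazole MIC in combination.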

Candida albicans [5] = experiment: Inhibition of Candida albicans MDR1 expressed in Saccharomyces cerevisiae AD assessed as reduction in nile red dye efflux at 70 uM after 30 mins by flow cytometry relative to control
Outline: (§3)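 AD-CDR1 or AD-MDR1 cells grown in YEPD at 30 °C with shaking from OD600 0.1 to 0.25, then resuspended as a 5% suspension in 1:2 YEPD:water. Nile Red (final 7 μM) added with or without compound at 70 μM, 30 min at 30 °C. Cells washed twice and 10,000 cells analysed by flow cytometry. Efflux rate expressed relative to untreated control cells. Means ± SD, three independent experiments.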

Saccharomyces cerevisiae [6] = experiment: Resistance index, ratio of MIC80 for Saccharomyces cerevisiae AD over-expressing Candida albicans CDR1 to MIC80 for Saccharomyces cerevisiae AD1-8u(-); type: functional; outline: as §1
Saccharomyces cerevisiae [7] = experiment: Antifungal activity against Saccharomyces cerevisiae AD over-expressing Candida albicans MDR1 after 48 hrs; type: functional; outline: as §1
Candida albicans [8] = experiment: Inhibition of Candida albicans MDR1 expressed in Saccharomyces cerevisiae AD assessed as ratio of compound MIC80 in combinantion with fluconazole to compound alone MIC80 for Saccharomyces cerevisiae AD by checkerboard method
Outline: (§4)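 Checkerboard per CLSI with 10⁴ cells of AD-CDR1, AD-MDR1 or AD1-8u⁻, grown 48 h at 30 °C. Fluconazole 4-209 μM crossed with compound 0.25-400 μM, growth read by optical density. Compound FIC is the compound MIC in combination with fluconazole divided by its MIC alone.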

Saccharomyces cerevisiae [9] = experiment: Antifungal activity against Saccharomyces cerevisiae AD over-expressing Candida albicans CDR1 after 48 hrs; type: functional; outline: as §1
Saccharomyces cerevisiae [10] = experiment: Potentiation of fluconazole-induced antifungal activity against Saccharomyces cerevisiae AD1-8u(-) by checkerboard method; type: functional; outline: as §2
Saccharomyces cerevisiae [11] = experiment: Synergistic antifungal activity against Saccharomyces cerevisiae AD1-8u(-) assessed as ratio of compound MIC80 in combinantion with fluconazole to compound alone MIC80 by checkerboard method; type: functional; outline: as §4
Candida albicans [12] = experiment: Inhibition of Candida albicans CDR1 expressed in Saccharomyces cerevisiae AD assessed as reduction in nile red dye efflux at 70 uM after 30 mins by flow cytometry relative to control; outline: as §3
Candida albicans [13] = experiment: Inhibition of Candida albicans CDR1 expressed in Saccharomyces cerevisiae AD assessed as ratio of compound MIC80 in combinantion with fluconazole to compound alone MIC80 for Saccharomyces cerevisiae AD by checkerboard method; outline: as §4
Saccharomyces cerevisiae [14] = experiment: Antifungal activity against Saccharomyces cerevisiae AD1-8u(-) after 48 hrs; type: functional
Outline: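 S. cerevisiae AD1-8u⁻ control strain revived from glycerol stock on YEPD plates and grown in YEPD at 30 °C. 10⁴ cells exposed to compound at 0.25-400 μM for 48 h at 30 °C. Growth read as optical density, with no-inhibitor growth as 100%. MIC80 is the concentration giving 80% growth inhibition. Means ± SD of duplicates from at least three independent experiments.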

Candida albicans [15] = experiment: Inhibition of Candida albicans MDR1 expressed in Saccharomyces cerevisiae AD assessed as potentiation of fluconazole-induced antifungal activity against Saccharomyces cerevisiae AD by checkerboard method; outline: as §2

| SMILES | Ratio (Saccharomyces cerevisiae [1]) | fractional inhibitory concentration index (FICI) (Candida albicans [2]) | logP [3] | fold change (FC) (Candida albicans [4]) | inhibition (Candida albicans [5]) [%] | Ratio (Saccharomyces cerevisiae [6]) | MIC80 (Saccharomyces cerevisiae [7]) [µM] | Ratio (Candida albicans [8]) | MIC80 (Saccharomyces cerevisiae [9]) [µM] | fractional inhibitory concentration index (FICI) (Saccharomyces cerevisiae [10]) | Ratio (Saccharomyces cerevisiae [11]) | inhibition (Candida albicans [12]) [%] | Ratio (Candida albicans [13]) | MIC80 (Saccharomyces cerevisiae [14]) [µM] | fractional inhibitory concentration index (FICI) (Candida albicans [15]) |
| --- | --- | --- | --- | --- | --- | --- | --- | --- | --- | --- | --- | --- | --- | --- | --- |
| CCC(=O)O[C@@H]1[C@@H]2[C@@H](OC(C)=O)[C@]3(CC[C@H]4[C@@H](/C=C(\C)C(=O)[C@@]2(OC(C)=O)C[C@@H]1C)C4(C)C)CO3 | 0.97 | 0.54 | 2.32 | 23 | 20 | 0.98 | 498 (≈ 244 µg/mL) | 1 | 501 (≈ 246 µg/mL) | 2 | 1 | 10 | 0.5 | 510 (≈ 250 µg/mL) | 1.3 |
| C=C1CC[C@H]2[C@@H](/C=C(\C)C(=O)[C@@]3(O)C[C@H](C)[C@H](O)[C@@H]3[C@H]1OC(=O)c1cccc(C(F)(F)F)c1)C2(C)C | 0.87 | 0.52 | 3.41 | 52 | 25 | 0.99 | 867 (≈ 439 µg/mL) | 1 | 982 (≈ 497 µg/mL) | 2 | 1 | 70 | 0.5 | 988 (≈ 500 µg/mL) | 1.3 |
| C/C1=C\[C@@H]2[C@H](CC[C@]3(CO3)[C@H](O)[C@H]3[C@@H](O)[C@@H](C)C[C@]3(O)C1=O)C2(C)C | 4 | 1.4 | 1.91 | – | 85 | 4 | 2800 (≈ 981 µg/mL) | 1 | 2800 (≈ 981 µg/mL) | 2 | 1 | 30 | 1 | 714 (≈ 250 µg/mL) | 1.3 |
| C=C1CC[C@H]2[C@@H](/C=C(\C)C(=O)[C@@]3(O)C[C@H](C)[C@H](O)[C@@H]3[C@H]1OC(=O)c1cccc(OC)c1)C2(C)C | 1.05 | 1.4 | 3.42 | – | 35 | 0.92 | 1120 (≈ 526 µg/mL) | 1 | 992 (≈ 465 µg/mL) | 2 | 1 | 80 | 1 | 1070 (≈ 500 µg/mL) | 1.3 |
| C=C1CC[C@H]2[C@@H](/C=C(\C)C(=O)[C@@]3(O)C[C@H](C)[C@H](O)[C@@H]3[C@H]1OC(=O)c1cccc(Br)c1)C2(C)C | 0.91 | 1.4 | 3.11 | – | 30 | 0.93 | 884 (≈ 457 µg/mL) | 1 | 901 (≈ 466 µg/mL) | 2 | 1 | 85 | 1 | 968 (≈ 501 µg/mL) | 1.3 |
| COc1ccc(C(=O)O[C@@H]2[C@@H]3[C@@H](OC(=O)c4ccc(OC)cc4)[C@]4(CC[C@H]5[C@@H](/C=C(\C)C(=O)[C@@]3(O)C[C@@H]2C)C5(C)C)CO4)cc1 | 1.06 | 1.4 | 4.51 | – | 80 | 0.95 | 861 (≈ 533 µg/mL) | 1 | 776 (≈ 480 µg/mL) | 2 | 1 | 10 | 1 | 809 (≈ 501 µg/mL) | 1.3 |
